Reference: ChEMBL document CHEMBL3045566, “Phytochemicals from Cunninghamia konishii Hayata act as antifungal agents” (2012)

Legend:
Format in all cases: functional
[1] = test system: Gloeophyllum trabeum; assay: Antifungal activity against Gloeophyllum trabeum BCRC 31614 (wood decay fungi) assessed as reduction of fungi mycelium growth at 100 ug/ml
How it was run: (§1)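 Fungi kept on potato dextrose agar at 4 °C. Samples dissolved in 150 μL ethanol and mixed into 15 mL PDA to give the final concentration. A 5 mm mycelial plug from the culture edge was placed centrally on each 9-cm plate. Plates were held in the dark at 26 ± 2 °C and 70% RH. Antifungal index was scored once control plates without test material were fully overgrown.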

[2] = test system: Laetiporus sulphureus; assay: Antifungal activity against Laetiporus sulphureus BCRC 35305 (wood decay fungi) assessed as reduction of fungi mycelium growth at 100 ug/ml; how it was run: as §1
[3] = test system: Trametes versicolor; assay: Antifungal activity against Trametes versicolor BCRC 35253 wood decay fungi assessed as reduction of fungi mycelium growth at 100 ug/ml; how it was run: as §1
[4] = test system: Lenzites betulinus; assay: Antifungal activity against Lenzites betulinus BCRC 35296 assessed as reduction of fungi mycelium growth at 100 ug/ml; how it was run: as §1

C[C@@H]1CC[C@H]2C(C)(C)[C@H]3C[C@@]12CC[C@@]3(C)O [CEDROL]
inhibition at 100 µg/mL [1]: 68.3%
inhibition at 100 µg/mL [2]: 100%
inhibition at 100 µg/mL [3]: 74.8%
inhibition at 100 µg/mL [4]: 95.5%

CCCCCCCCCC[N+](C)(C)CCCCCCCCCC [DIDECYLDIMETHYLAMMONIUM CHLORIDE]
inhibition at 100 µg/mL [1]: 100%
inhibition at 100 µg/mL [2]: 100%
inhibition at 100 µg/mL [3]: 100%
inhibition at 100 µg/mL [4]: 100%

C=CC(=C)CC[C@@H]1[C@@]2(C)CCCC(C)(C)[C@@H]2CC[C@@]1(C)O [ISOABIENOL]
inhibition at 100 µg/mL [1]: 6.8%
inhibition at 100 µg/mL [2]: 8.2%
inhibition at 100 µg/mL [3]: 27.8%
inhibition at 100 µg/mL [4]: 25.6%

CC1=C[C@@H]2[C@@H](CC1)[C@@](C)(O)CC[C@H]2C(C)C [T-CADINOL]
inhibition at 100 µg/mL [1]: 100%
inhibition at 100 µg/mL [2]: 100%
inhibition at 100 µg/mL [3]: 51.4%
inhibition at 100 µg/mL [4]: 100%

CC1=C[C@H]2[C@H](C(C)C)CC[C@](C)(O)[C@H]2CC1 [T-MUUROLOL]
inhibition at 100 µg/mL [1]: 100%
inhibition at 100 µg/mL [2]: 100%
inhibition at 100 µg/mL [3]: 39.5%
inhibition at 100 µg/mL [4]: 100%
